Assay results from ChEMBL document CHEMBL4619757, “Identification of new arylsulfide derivatives as anti-melanogenic agents in a zebrafish model” (Bioorg Med Chem Lett, 2020).
Active and inactive are the calls of the source. The calls are words filed in the database; no cut-off is given here.

Experiments:
[1] = organism: Danio rerio; assay: Antimelanogenic activity against zebrafish embryo assessed as whitening efficacy at 10 uM; format: functional, organism-based
[2] = test system: HMV-2 cell line; assay: Antimelanogenic activity against human HMVII cells assessed as reduction in MITF mRNA level at 1 to 20 uM measured after 24 hrs by RT-PCR analysis; format: functional, cell-based
How it was run: (§1)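 HMV-II melanoma cells were treated with compound for 24 h. MITF, TRP-1 and TRP-2 mRNA levels were then quantified by real-time RT-PCR.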

[3] = test system: HMV-2 cell line; assay: Antimelanogenic activity against human HMVII cells assessed as change in melanin colour from black to brown; format: functional, cell-based
[4] = Toxicity against human eye assessed as effect on tissue viability up to 50 uM measured after 30 mins by MTT assay; format: tissue-based; details: 0.5 h
How it was run: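 Reconstructed human ocular tissue (Neoderm-CD) was exposed to compound up to 50 µM and stained with MTT (1 mg/mL) for 30 min. Formazan was extracted with isopropanol and absorbance read at 570 nm.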

[5] = Toxicity against human skin assessed as effect on tissue viability up to 50 uM measured after 3 hrs by MTT assay
[6] = test system: HMV-2 cell line; assay: Antimelanogenic activity against human HMVII cells assessed as reduction in TRP2 mRNA level at 1 to 20 uM measured after 24 hrs by RT-PCR analysis; format: functional, cell-based; how it was run: as §1
[7] = test system: HMV-2 cell line; assay: Antimelanogenic activity against human HMVII cells assessed as reduction in TRP1 mRNA level at 1 to 20 uM measured after 24 hrs by RT-PCR analysis; format: functional, cell-based; how it was run: as §1
[8] = test system: HMV-2 cell line; assay: Antimelanogenic activity against human HMVII cells assessed as melanin content in cell lysate at 10 uM relative to control; format: functional
How it was run: (§2)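 Human melanoma HMV-II cells were exposed to compound at 1, 10 or 20 µM. Melanin was pelleted from cell lysates, and total melanin content was expressed relative to the DMSO-treated control.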

[9] = test system: HMV-2 cell line; assay: Antimelanogenic activity against human HMVII cells assessed as reduction in tyrosinase mRNA level at 10 to 20 uM measured after 24 hrs by RT-PCR analysis; format: functional, cell-based
[10] = test system: HMV-2 cell line; assay: Antimelanogenic activity against human HMVII cells assessed as reduction in melanin content in cell lysate; format: functional, cell-based; how it was run: as §2
[11] = test system: HMV-2 cell line; assay: Cytotoxicity against human HMVII cells assessed as decrease in cell survival at 20 uM measured after 5 days by Cytox-reagent based relative to control; details: hmv-2, 120 h
How it was run: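 HMV-II cells were seeded at 7,500 cells/well and cultured 24 h, then exposed to compound for 5 days. Viability was read with CytoX reagent.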

[12] = test system: HMV-2 cell line; assay: Antimelanogenic activity against human HMVII cells assessed as melanin content in cell lysate at 1 uM relative to control; format: functional; how it was run: as §2
[13] = test system: HMV-2 cell line; assay: Antimelanogenic activity against human HMVII cells assessed as melanin content in cell lysate at 20 uM relative to control; format: functional; how it was run: as §2
[14] = organism: Danio rerio; assay: Antimelanogenic activity against zebrafish embryo assessed as whitening efficacy; format: functional, organism-based
How it was run: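 Synchronized zebrafish embryos were treated with compound and scored for pigmentation. Controls received 0.1% DMSO or 0.2 mM PTU.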

[15] = test system: HMV-2 cell line; assay: Antimelanogenic activity against human HMVII cells assessed as melanin content in cell lysate at 100 uM relative to control; format: functional
How it was run: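 HMV-II human melanoma cells were cultured for 5 days with test sample or DMSO. Melanin pellets were collected from cell lysates, and total melanin content was expressed relative to the DMSO control.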

Structure (SMILES)	Activity [1]	other results
Fc1ccc(Sc2ncnc3[nH]cnc23)cc1	inactive	
FC(F)(F)c1ccc(Sc2nccc3ccccc23)cc1	inactive	
Fc1ccc(Sc2nccc3ccccc23)cc1	Active	inhibition [2]: Active; Activity [3]: Active; Activity [4]: Non-Toxic; Activity [5]: Non-Toxic; inhibition [6]: Active; inhibition [7]: Active; Activity [8]: 31.3%; inhibition [9]: Active; Activity [10]: Dose-dependent effect; Activity [11]: < 10%; Activity [12]: 67.6%; Activity [13]: 14.6%; Activity [14]: Dose-dependent effect
Fc1ccc(Oc2nccc3ccccc23)cc1	inactive	
Clc1ccc(Sc2nccc3ccccc23)cc1	Active	
c1ccc2c(Sc3nccc4ccccc34)nccc2c1	Active	
c1ccc(Sc2nccc3ccccc23)nc1	Active	
CCOC(=O)c1ccc(Sc2nccc3ccccc23)cc1	Active	
Fc1ccccc1Sc1nccc2ccccc12	Active	
O=c1cc(CO)occ1O [KOJIC ACID]		Activity [15]: 45.9%
OC[C@H]1O[C@@H](Oc2ccc(O)cc2)[C@H](O)[C@@H](O)[C@@H]1O [ARBUTIN]		Activity [15]: 85.6%
Fc1ccc(Nc2nccc3ccccc23)cc1	inactive	
c1ccc2c(Sc3nc4ccccc4[nH]3)nccc2c1	Active	
Fc1ccc(Sc2[nH]cnc3nccc2-3)cc1	Active	
Nc1ccc(Sc2nccc3ccccc23)cc1	Active	
Cc1ccc(Sc2nccc3ccccc23)cc1	Active	
c1cnc(Sc2nccc3ccccc23)nc1	Active	
c1ccc2c(Sc3nc4ccccc4s3)nccc2c1	inactive	
c1ccc(Sc2nccc3ccccc23)cc1	Active	Activity [14]: Dose-dependent effect
Fc1ccc(Sc2ncnc3cc[nH]c23)cc1	Active	
Fc1ccc(Sc2ncnc3c(Br)csc23)cc1	Active	Activity [14]: Dose-dependent effect
Fc1ccc(Sc2nccc3ccccc23)c(F)c1	Active	
